Laboratory results from ChEMBL document CHEMBL3745688, “Discovery of novel hybrids of diaryl-1,2,4-triazoles and caffeic acid as dual inhibitors of cyclooxygenase-2 and 5-lipoxygenase for cancer therapy” (Eur J Med Chem, 2016).

Experiments:
A549 [1] = experiment: Induction of apoptosis in human A549 cells after 3 days by annexinV-APC/7-AAD staining based flow cytometry; assay type: functional, cell-based
A549 [2] = experiment: Cell cycle arrest in human A549 cells assessed as accumulation at G2 phase at 1 uM after 72 hrs by propidium iodide staining based flow cytometry (reference value: 3.88%); assay type: functional
A549 [3] = experiment: Cell cycle arrest in human A549 cells assessed as accumulation at G1 phase at 5 uM after 72 hrs by propidium iodide staining based flow cytometry (reference value: 53.66%); assay type: functional
A549 [4] = experiment: Cell cycle arrest in human A549 cells assessed as accumulation at G2 phase at 5 uM after 72 hrs by propidium iodide staining based flow cytometry (reference value: 3.88%); assay type: functional
A549 [5] = experiment: Cell cycle arrest in human A549 cells assessed as accumulation at G2 phase after 72 hrs by propidium iodide staining based flow cytometry; assay type: functional
A549 [6] = experiment: Induction of apoptosis in human A549 cells assessed as necrotic cells at 1 uM after 72 hrs by annexinV-APC/7-AAD staining based flow cytometry (reference value: 0.41%); assay type: functional
A549 [7] = experiment: Induction of apoptosis in human A549 cells assessed as viable cells at 5 uM after 72 hrs by annexinV-APC/7-AAD staining based flow cytometry (Rvb =92.08%); assay type: functional; details: A549, 72 h, read-out: Activity
A549 [8] = experiment: Induction of apoptosis in human A549 cells assessed as early apoptotic cells at 5 uM after 72 hrs by annexinV-APC/7-AAD staining based flow cytometry (reference value: 5.7%); assay type: functional
A549 [9] = experiment: Induction of apoptosis in human A549 cells assessed as late apoptotic cells at 5 uM after 72 hrs by annexinV-APC/7-AAD staining based flow cytometry (reference value: 1.81%); assay type: functional
A549 [10] = experiment: Induction of apoptosis in human A549 cells assessed as necrotic cells at 5 uM after 72 hrs by annexinV-APC/7-AAD staining based flow cytometry (reference value: 0.41%); assay type: functional
[11] = biological target: T1, Polyunsaturated fatty acid 5-lipoxygenase (Rattus norvegicus, UniProt P12527); experiment: Inhibition of 5-LOX in Sprague-Dawley rat leukocytes assessed as A23187 stimulated LTB4 production pretreated for 30 mins followed by addition of A23187 for 30 mins by EIA; assay type: cell-based
T1 sequence (P12527 whole entry): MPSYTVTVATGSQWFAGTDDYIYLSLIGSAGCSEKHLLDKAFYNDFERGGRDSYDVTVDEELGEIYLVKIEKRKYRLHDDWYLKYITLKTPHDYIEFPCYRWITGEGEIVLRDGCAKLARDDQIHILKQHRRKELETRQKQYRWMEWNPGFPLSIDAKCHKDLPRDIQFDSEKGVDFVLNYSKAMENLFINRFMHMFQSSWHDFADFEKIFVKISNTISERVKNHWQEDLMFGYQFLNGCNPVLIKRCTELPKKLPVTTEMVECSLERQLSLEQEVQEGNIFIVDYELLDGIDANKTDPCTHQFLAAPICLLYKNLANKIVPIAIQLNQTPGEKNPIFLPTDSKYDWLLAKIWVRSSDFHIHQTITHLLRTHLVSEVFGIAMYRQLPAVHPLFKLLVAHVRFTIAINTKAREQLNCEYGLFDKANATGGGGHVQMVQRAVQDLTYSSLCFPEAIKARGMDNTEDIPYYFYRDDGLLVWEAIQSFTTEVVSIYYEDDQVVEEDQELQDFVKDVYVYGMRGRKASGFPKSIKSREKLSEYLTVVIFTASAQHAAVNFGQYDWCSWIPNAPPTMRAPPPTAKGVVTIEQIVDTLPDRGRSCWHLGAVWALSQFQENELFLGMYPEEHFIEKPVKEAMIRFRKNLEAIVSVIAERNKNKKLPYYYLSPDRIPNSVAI
In short: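 Rat peritoneal leukocytes collected from Sprague-Dawley rats primed i.p. with 0.2% glycogen (20 mL/kg). Cells in Hanks solution plated at 1.0×10^6/well and held 10 min at 37 °C. Pretreated 30 min with L-cysteine (10 mM), indomethacin (1 mg/L) and compound or DMSO. A23187 added for 30 min. LTB4 in the clarified supernatant measured by EIA; % inhibition from OD; IC50 by Bliss method.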

A549 [12] = experiment: Antiproliferative activity against human A549 cells after 72 hrs by MTT assay; assay type: functional, cell-based; details: A549, 72 h
In short: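 Cells seeded at 5×10^4/well, grown 24 h at 37 °C in 5% CO₂, then exposed to compounds dissolved in DMSO at a range of concentrations for 72 h. MTT (5 mg/mL in PBS) added for 4 h, then OD read at 570 nm. IC50 taken from dose-response curves, mean ± S.D. of three independent experiments.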

A549 [13] = experiment: Induction of apoptosis in human A549 cells assessed as early apoptotic cells at 1 uM after 72 hrs by annexinV-APC/7-AAD staining based flow cytometry (reference value: 5.7%); assay type: functional

In the case of CS(=O)(=O)c1ccc(-c2nc(SCCCOC(=O)/C=C/c3ccc(O)c(O)c3)nn2-c2ccc(F)cc2)cc1, the Activity (A549 [1]) is reported as “Dose-dependent effect”, the Activity (A549 [2]) is reported as 7.24% and the Activity (A549 [3]) is reported as 45.34%. The Activity (A549 [4]) was 13.76%, the Activity (A549 [5]) was “Dose-dependent effect” and the Activity (A549 [6]) was 0.91%. It also gave a viability at 5 µM (A549 [7]) of 67.8%, an Activity (A549 [8]) of 23.68% and an Activity (A549 [9]) of 6.37%. The Activity (A549 [10]) was 2.14%, the IC50 [11] was 0.71 µM and the IC50 (A549 [12]) was 9.52 µM. It also gave an Activity (A549 [13]) of 9.73%.
